Bioassay records: PubChem BioAssay, several laboratories
CYP2C9 inhib – blockers of cytochrome P450 2C9 activity – biochemical, luminescence, ADME assay, primary screen; inhibition, % at 5 µM; P11712; AID 777, 2007; hit rate 20% among 96,000; CYP2C9 Supersomes, luciferin-H conversion;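 active = blocking of liver enzyme CYP2C9 beyond about 50% at 5 µM, limit read from the data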
Cav32 inh – Cav3.2 calcium influx blockers – cell-based, Fluo-4 calcium fluorescence, FDSS, MLSMR library, primary screen; Voltage-dependent T-type calcium channel subunit alpha-1H (Homo sapiens), O95180; Cav3.2-expressing cells; hits give low values; AID 449739, 2010; hit rate 4% among 100,000; B-score at 10 µM;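 active = single-dose well whose peak fluorescence ratio is a statistical outlier from its plate by either plate-standardised score or position-corrected B-score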
CYP2C9 act – human CYP2C9 activators, primary screen, biochemical, luminescence | Cytochrome P450 2C9 (Homo sapiens), P11712 | recombinant CYP2C9, luciferin-H conversion; hits give high values; factor 1 = untreated enzyme, 0 = blocked | activation factor at 5 µM | hit rate 1.4% among 96,000 | AID 1024, 2008;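 active = activation factor of 2 or more for CYP2C9 at a 5 µM dose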;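 also: 0 = sulfaphenazole-blocked wells and 1 = vehicle-only wells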
CYP2C19 inhib – blockers of cytochrome P450 2C19 activity – biochemical, luminescence, ADME assay, primary screen. inhibition, % at 5 µM. CYP2C19 Supersomes, luciferin-H EGE luminescence, 30 min. P33261. hit rate 21% among 96,000;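 active = CYP2C19 inhibition above a set limit at 5 µM in the primary screen, cut at about 50% in these data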;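 also: plate controls were negative control wells for no effect and 2.5 mM tranylcypromine positive control for full effect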
CYP2C19 act – human CYP2C19 activators, primary screen, biochemical, luminescence. Cytochrome P450 2C19 (Homo sapiens), P33261. recombinant CYP2C19, luciferin-H EGE luminescence; hits give high values; 0 = fully inhibited enzyme, 1 = untreated enzyme. activation factor at 5 µM. 96,000 tested, under 10 active;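 active = activation factor of at least 2 at 5 µM in the primary screen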;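 also: 0 = wells with 2.5 mM tranylcypromine and 1 = vehicle-only wells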
Rev-RRE block – HIV-1 Rev-RRE binding inhibitors, primary screen, biochemical, FRET, protein-RNA interaction; P05866; Rev peptide-RRE RNA binding; inhibition, % at 8 µM; hit rate 0.79% among 97,000;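 active = inhibition above the screen-wide mean plus 3 SD, cut at about 35% in these data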;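 also: 0% = median DMSO wells and 100% = median Neomycin B control wells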
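Test system: labelled RRE RNA duplex and labelled Rev peptide. Times: 5 min compound–RNA preincubation, then 15 min with peptide, 25 °C. Doses: single-dose 8 µM. Measured by: FRET, excitation 480 nm, emission 540 nm donor and 671 nm acceptor. Measure: % inhibition of FRET ratio versus controls.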
* marks the source's active call; other numbers are inactive results; . = no result shown. In the library only some 27% were active in any assay of this set; here they are far more common.

SMILES	CYP2C9 inhib	Cav32 inh	CYP2C9 act	CYP2C19 inhib	CYP2C19 act	Rev-RRE block
CC1CCN(S(=O)(=O)c2ccc(NC(=O)CN3CCN(c4ccccc4)CC3)cc2)CC1	-2	-0.37	1	-14	1.1	2
O=C1C/C(=C/NCc2ccccc2)C(=O)N1	-3	-1.3	1	0	1	8
CC(C)C(CC(=O)NCc1ccco1)c1ccco1 (stereo unspecified)	24	-0.026	0.8	17	0.8	4
O=[N+]([O-])c1ccc2c(c1Nc1ccccc1)=NC1(CCCCC1)N=2	53*	-1.1	0.5	10	0.9	6
O=C(NCc1ccc2c(c1)OCO2)c1ccc(COc2cc(Cl)ccc2Cl)o1	94*	-4.3	0.1	57*	0.4	6
Cc1ccccc1C(=O)NC1CC(C)(C)NC(C)(C)C1	.	1.6	.	.	.	2
COc1ccc([C@@H]2C[C@H](c3ccccc3)Oc3cc(C)cc(C)c32)cc1	.	-0.65	.	.	.	.
COc1ccc(C(=O)Cn2nnc(-c3ccccc3F)n2)cc1	-41	0.15	1.4	55*	0.5	2
ONC=Nc1cccc2nonc12	6	-0.12	0.9	2	1	11
CCOC(=O)c1c(-c2ccc(C)o2)csc1NC(=O)CSc1nnc(C)s1	96*	-6.2*	0	88*	0.1	0
COCc1cc(=O)n2[nH]c(-c3ccccc3)cc2n1	38	-0.72	0.6	34	0.7	2
COc1ccc(C2C3=C(CC(C)(C)CC3=O)Oc3ncn(CCCn4ccnc4)c(=N)c32)cc1 (stereo unspecified)	78*	0.54	0.2	44	0.6	10
O=C(COc1ccccc1)Nc1ccc(Cl)c(-c2nc3ncccc3o2)c1	.	0.024	.	.	.	5
Cc1ccc(NC(=O)COc2ccccc2CNC(C)(C)CC(C)(C)C)cc1	6	-2.4	0.9	46	0.5	18
COC(=O)c1nnn(-c2nonc2N)c1CSc1ccccn1	23	0.31	0.8	80*	0.2	.
Cn1c(-c2ccc3ccccc3n2)nc2cnccc21	54*	0.44	0.5	88*	0.1	1
CCOC(=O)COc1ccc(S(=O)(=O)NCc2ccncc2)cc1	67*	-5.3*	0.3	98*	0	6
Cc1ccc(C)c(-c2nc3cc(N)ccc3o2)c1	17	0.26	0.8	28	0.7	.
COc1ccc(-n2c(C)cc(C(=O)CSc3nnc(-c4ccoc4C)n3C)c2C)cc1	54*	-0.037	0.5	57*	0.4	-3
CC1CN(S(=O)(=O)c2cccc3nsnc23)CC(C)O1 (stereo unspecified)	.	-0.07	.	.	.	1
COc1cc2ncnc(NCc3ccc(C)cc3)c2cc1OC	-2	1.1	1	63*	0.4	3
CC[C@@H]1CN(C)[C@H]2Cc3c([nH]c4ccccc34)C(=O)C[C@@H]1[C@@H]2C(=O)OC	.	-1	.	.	.	.
CCOC(=O)C1CCN(c2c(N(C)Cc3ccco3)c(=O)c2=O)CC1	38	0.21	0.6	41	0.6	-5
Cc1ccc(C2(C)NC(=O)N(Cc3c(C)noc3C)C2=O)cc1 (stereo unspecified)	12	-0.35	0.9	53*	0.5	0
O=C(NC(NNc1ccc([N+](=O)[O-])cc1)(C(F)(F)F)C(F)(F)F)c1ccccc1Cl	53*	-8.5*	0.5	45	0.6	16
SMILES	CYP2C9 inhib	Cav32 inh	CYP2C9 act	CYP2C19 inhib	CYP2C19 act	Rev-RRE block
COc1ccc(C2c3c(-c4ccccc4O)n[nH]c3C(=O)N2CCc2ccc(OC)c(OC)c2)cc1 (stereo unspecified)	96*	0.67	0	86*	0.1	7
CCN1CCN(Cc2ccc(NC(=O)Nc3cccs3)cc2)CC1	-22	0.6	1.2	-30	1.3	2
O=c1nc(NCc2ccccc2Cl)cn[nH]1	-12	0.4	1.1	-3	1	1
CCn1c(SCC(=O)Nc2ccc(S(=O)(=O)Nc3ccccn3)cc2)nnc1-c1ccncc1	95*	-0.5	0	60*	0.4	7
Cc1ccc(C)c(OCC(O)CN2CCCCC2C)c1 (stereo unspecified)	-10	1.2	1.1	53*	0.5	-8
CN(C(=S)Nc1ccc(F)cc1)C1(c2ccccc2Cl)CCCCC1=O (stereo unspecified)	24	-1.9	0.8	83*	0.2	1
Clc1ccc(C2CC(c3ccccc3)Nc3ncnn32)cc1 (stereo unspecified)	32	-0.29	0.7	75*	0.2	.
COc1ccc(-c2nc(N)n[nH]2)cc1	16	-0.14	0.8	16	0.8	5
CCOc1ccccc1NC(=O)CC(O)(C(F)(F)F)C(F)(F)F	.	-0.021	.	.	.	3
COc1c(F)c(F)c(C(=O)O)c(Nc2ccccc2)c1F	0	0.008	1	14	0.9	4
CCC(SC1=N/C(=C/c2ccccc2OC)C(=O)N1c1ccccc1)C(=O)Nc1cc(C)on1 (stereo unspecified)	67*	-4.8*	0.3	24	0.8	1
CC(C)c1nnc(NC(=O)CSc2nc3ccccc3s2)s1	43	-2.3	0.6	-3	1	6
Cc1cc(C)nc(Nc2ccc(C(=O)O)cc2)n1	2	-0.2	1	0	1	5
O=C(CN1CCN(S(=O)(=O)c2ccc(Br)cc2)CC1)Nc1ccc(F)cc1F	-3	.	1	54*	0.5	4
Clc1cccc(NCc2nnc(SCc3ccccc3Cl)o2)c1	29	.	0.7	14	0.9	20
COC(=O)CCC(=O)Nc1cccc(C(=O)Nc2cccc(Cl)c2)c1	35	-1.1	0.7	24	0.8	9
O=C1NC2=C(CCc3ccccc32)C(c2ccc(Br)cc2)N1 (stereo unspecified)	54*	.	0.5	65*	0.3	10
COc1ccc(CC(=O)N2CCc3ccccc32)cc1	.	0.043	.	.	.	-1
Cc1ccc(NC(=O)c2cccc(OCc3c(C)noc3C)c2)c(C)c1	88*	-1.3	0.1	81*	0.2	5
O=C(CCN1CCN(CC(=O)Nc2ccccc2Cl)CC1)Nc1ccccc1F	43	0.69	0.6	77*	0.2	1
CCOC(=O)C1CCCN(Cc2c(F)cccc2Cl)C1 (stereo unspecified)	7	0.21	0.9	62*	0.4	6
O=C(O)CSc1nnnn1-c1ccccc1	3	-0.043	1	6	0.9	0
NS(=O)(=O)c1ccc(CCNC(=O)C2CCCN2C(=O)OCc2ccccc2)cc1 (stereo unspecified)	-7	.	1.1	1	1	7
Cc1ccc(S(=O)(=O)N2CCC(=O)N(C(COCc3cccc(C(F)(F)F)c3)Cc3ccccc3)CC2)cc1 (stereo unspecified)	.	0.2	.	.	.	.
Cc1ccc(NC(=O)N(CCCN2CCOCC2)Cc2cc3cc4c(cc3[nH]c2=O)OCO4)cc1	9	.	0.9	16	0.8	8
